Reference: ChEMBL document CHEMBL1154352, “Toll-like receptor 7 selective synthetic oligoribonucleotide agonists: synthesis and structure-activity relationship studies” (J Med Chem, 2009)
The source made the active and inactive calls. No cut-off for these calls is given here.

Columns and labels:
[1] = Metabolic stability in human serum assessed as full length product remaining after 10 mins by HPLC; type: ADME, cell-free; details: read-out: Stability
Outline: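 About 0.5 A260 units compound in 1% human serum in PBS, 37 °C; aliquot taken at 10 min, analysed by anion-exchange HPLC for percent intact full-length product.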

[2] = target: T1, Toll-like receptor 7 (Homo sapiens) (UniProt Q9NYK1); assay: Activation of human TLR7 expressed in HEK293XL assessed as fold induction of NF-kappaB activity at 50 ug/ml after 18 hrs by reporter gene assay relative to control
T1 sequence (whole entry): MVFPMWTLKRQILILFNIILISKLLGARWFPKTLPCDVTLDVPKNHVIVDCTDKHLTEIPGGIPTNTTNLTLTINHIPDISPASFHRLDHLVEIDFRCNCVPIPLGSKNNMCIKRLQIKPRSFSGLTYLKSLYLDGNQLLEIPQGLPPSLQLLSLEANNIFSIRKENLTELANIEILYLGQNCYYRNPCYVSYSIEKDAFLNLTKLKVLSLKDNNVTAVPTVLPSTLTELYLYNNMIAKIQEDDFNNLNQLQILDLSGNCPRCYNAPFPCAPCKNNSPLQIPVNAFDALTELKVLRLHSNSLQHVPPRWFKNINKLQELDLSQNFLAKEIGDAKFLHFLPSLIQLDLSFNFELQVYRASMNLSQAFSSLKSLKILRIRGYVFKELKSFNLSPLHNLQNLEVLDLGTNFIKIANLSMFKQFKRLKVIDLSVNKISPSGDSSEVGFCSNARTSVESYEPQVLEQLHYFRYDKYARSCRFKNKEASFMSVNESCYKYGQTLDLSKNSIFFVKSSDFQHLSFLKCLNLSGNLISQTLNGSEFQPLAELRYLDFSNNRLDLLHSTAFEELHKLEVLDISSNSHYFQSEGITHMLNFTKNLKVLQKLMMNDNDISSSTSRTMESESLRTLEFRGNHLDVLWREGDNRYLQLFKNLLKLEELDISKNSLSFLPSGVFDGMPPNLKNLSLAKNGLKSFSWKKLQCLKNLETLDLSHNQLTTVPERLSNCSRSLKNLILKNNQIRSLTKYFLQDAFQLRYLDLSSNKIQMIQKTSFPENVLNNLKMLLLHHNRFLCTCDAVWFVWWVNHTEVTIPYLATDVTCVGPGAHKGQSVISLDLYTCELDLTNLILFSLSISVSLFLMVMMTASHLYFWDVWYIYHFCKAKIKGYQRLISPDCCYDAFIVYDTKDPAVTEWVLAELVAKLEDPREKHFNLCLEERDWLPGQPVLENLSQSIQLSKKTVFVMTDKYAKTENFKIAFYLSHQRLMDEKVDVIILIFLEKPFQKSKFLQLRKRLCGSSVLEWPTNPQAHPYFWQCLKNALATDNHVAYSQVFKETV
Outline: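 HEK293 cells stably expressing human TLR7 or TLR8, transiently transfected with SEAP reporter plasmid; medium replaced, SIMRA compounds added, 18 h incubation. Supernatant SEAP measured by QuantiBlue; expressed as fold increase in NF-κB activity over PBS control. Tabulated data at 50 μg/mL, representative of three independent experiments.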

Homo sapiens [3] = species on record: Homo sapiens; assay: Ratio of human TLR7 activity to human TLR8 activity
Outline: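 TLR7/TLR8 ratio computed from fold NF-κB (SEAP reporter) activation in HEK293 cells stably expressing human TLR7 versus TLR8, compounds at 50 μg/mL, 18 h exposure; representative of three independent experiments.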

[4] = target: Toll-like receptor 3 (Homo sapiens) (UniProt O15455); assay: Activation of human TLR3 expressed in HEK293 assessed as induction of NF-kappaB activity reporter gene assay; type: cell-based
Chain of Toll-like receptor 3 (Homo sapiens) (O15455 whole entry): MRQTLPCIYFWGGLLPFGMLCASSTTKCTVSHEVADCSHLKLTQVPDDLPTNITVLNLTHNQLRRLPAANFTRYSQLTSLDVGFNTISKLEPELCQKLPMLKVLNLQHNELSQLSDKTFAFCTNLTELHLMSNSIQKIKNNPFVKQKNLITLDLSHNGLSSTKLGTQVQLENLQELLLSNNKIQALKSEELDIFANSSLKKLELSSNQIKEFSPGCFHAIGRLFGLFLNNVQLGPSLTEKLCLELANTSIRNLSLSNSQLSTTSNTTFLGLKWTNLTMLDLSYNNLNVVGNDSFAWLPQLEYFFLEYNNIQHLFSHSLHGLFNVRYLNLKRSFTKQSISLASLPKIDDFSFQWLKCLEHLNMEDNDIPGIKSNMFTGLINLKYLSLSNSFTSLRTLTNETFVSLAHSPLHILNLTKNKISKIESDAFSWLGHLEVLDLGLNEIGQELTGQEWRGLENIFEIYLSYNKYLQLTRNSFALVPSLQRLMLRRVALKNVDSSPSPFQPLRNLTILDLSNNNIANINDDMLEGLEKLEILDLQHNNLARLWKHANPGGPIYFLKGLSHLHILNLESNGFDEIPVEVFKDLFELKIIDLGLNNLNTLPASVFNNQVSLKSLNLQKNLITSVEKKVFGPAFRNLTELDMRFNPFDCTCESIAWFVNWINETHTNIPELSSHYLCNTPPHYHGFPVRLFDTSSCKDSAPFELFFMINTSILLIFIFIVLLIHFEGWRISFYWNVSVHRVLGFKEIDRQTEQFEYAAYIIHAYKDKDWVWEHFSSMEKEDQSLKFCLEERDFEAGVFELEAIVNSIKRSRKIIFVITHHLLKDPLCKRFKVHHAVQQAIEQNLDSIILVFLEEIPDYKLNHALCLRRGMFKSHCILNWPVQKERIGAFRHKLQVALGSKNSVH

Homo sapiens [5] = species on record: Homo sapiens; assay: Immunostimulatory activity in human pDC assessed as induction of IFNalpha at 100 ug/ml after 24 hrs; type: functional
Outline: (§1)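 Human pDCs plated at 1 × 10^6 cells/mL; compounds in PBS added, 37 °C for 24 h; supernatant cytokines/chemokines by human Luminex multiplex kit.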

PBMC [6] = assay: Immunomodulatory activity in human PBMC assessed as induction of IL6 after 24 hrs; type: functional, cell-based
Outline: (§2)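 Human PBMCs plated at 5 × 10^6 cells/mL; compounds dissolved in PBS added at various concentrations, 37 °C for 24 h. Supernatant cytokines/chemokines quantified with human Luminex multiplex kit.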

PBMC [7] = assay: Immunomodulatory activity in human PBMC assessed as induction of IL12 at 50 ug/ml after 24 hrs; type: functional, cell-based; outline: as §2
PBMC [8] = assay: Immunomodulatory activity in human PBMC assessed as induction of TNFalpha at 50 ug/ml after 24 hrs; type: functional, cell-based; outline: as §2
PBMC [9] = assay: Immunomodulatory activity in human PBMC assessed as induction of IFNalpha at 50 ug/ml after 24 hrs; type: functional, cell-based; outline: as §2
PBMC [10] = assay: Immunomodulatory activity in human PBMC assessed as induction of MIP1alpha at 50 ug/ml after 24 hrs; type: functional, cell-based; outline: as §2
PBMC [11] = assay: Immunomodulatory activity in human PBMC assessed as induction of MIP1beta at 50 ug/ml after 24 hrs; type: functional, cell-based; outline: as §2
PBMC [12] = assay: Immunomodulatory activity in human PBMC assessed as induction of IP10 at 50 ug/ml after 24 hrs; type: functional, cell-based; outline: as §2
PBMC [13] = assay: Immunomodulatory activity in human PBMC assessed as induction of MCP1 at 50 ug/ml after 24 hrs; type: functional, cell-based; outline: as §2
PBMC [14] = assay: Immunomodulatory activity in human PBMC assessed as induction of IL6 at 50 ug/ml after 24 hrs; type: functional, cell-based; outline: as §2
PBMC [15] = assay: Immunomodulatory activity in human PBMC assessed as induction of IL1-beta at 50 ug/ml after 24 hrs; type: functional, cell-based; outline: as §2
Homo sapiens [16] = species on record: Homo sapiens; assay: Immunostimulatory activity in human pDC assessed as induction of IP10 at 100 ug/ml after 24 hrs; type: functional; outline: as §1
Homo sapiens [17] = species on record: Homo sapiens; assay: Immunostimulatory activity in human pDC assessed as induction of IL6 at 100 ug/ml after 24 hrs; type: functional; outline: as §1
Homo sapiens [18] = species on record: Homo sapiens; assay: Immunostimulatory activity in human mDC assessed as induction of IFNalpha at 100 ug/ml after 24 hrs; type: functional
Outline: (§3)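 Human mDCs isolated from PBMCs by CD19+ B-cell depletion then BDCA1 positive selection; plated at 1 × 10^6 cells/mL, compounds in PBS, 37 °C for 24 h; supernatant cytokines by human Luminex multiplex. Representative of four independent experiments.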

Homo sapiens [19] = species on record: Homo sapiens; assay: Immunostimulatory activity in human mDC assessed as induction of IP10 at 100 ug/ml after 24 hrs; type: functional; outline: as §3
Homo sapiens [20] = species on record: Homo sapiens; assay: Immunostimulatory activity in human mDC assessed as induction of IL12 at 100 ug/ml after 24 hrs; type: functional; outline: as §3
Homo sapiens [21] = species on record: Homo sapiens; assay: Immunostimulatory activity in human mDC assessed as induction of IL6 at 100 ug/ml after 24 hrs; type: functional; outline: as §3
Homo sapiens [22] = species on record: Homo sapiens; assay: Immunostimulatory activity in human mDC assessed as induction of TNFalpha at 100 ug/ml after 24 hrs; type: functional; outline: as §3
Mus musculus = assay: Immunomodulatory activity in C57BL/6 mouse assessed as induction of IL12 release at 25 mg/kg, sc after 2 hrs by ELISA; type: functional, organism-based; parameters: dose 25 mg/kg
Outline: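 Female C57BL/6 wild-type mice, 5–8 weeks old, n=3; compounds given subcutaneously at 10 or 25 mg/kg. Retro-orbital blood at 2 h; serum cytokines by mouse Luminex multiplex or IL-12 ELISA.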

| Structure (SMILES) | remaining at 10 min [1] [%] | fold change (FC) [2] | Ratio (Homo sapiens [3]) | Activity [4] | Activity (Homo sapiens [5]) | Activity (PBMC [6]) | Activity (PBMC [7]) [pg/mL] | Activity (PBMC [8]) [pg/mL] | Activity (PBMC [9]) [pg/mL] | Activity (PBMC [10]) [pg/mL] | Activity (PBMC [11]) [pg/mL] | Activity (PBMC [12]) [pg/mL] | Activity (PBMC [13]) [pg/mL] | Activity (PBMC [14]) [pg/mL] | Activity (PBMC [15]) [pg/mL] | Activity (Homo sapiens [16]) | Activity (Homo sapiens [17]) | Activity (Homo sapiens [18]) | Activity (Homo sapiens [19]) | Activity (Homo sapiens [20]) | further results |
| --- | --- | --- | --- | --- | --- | --- | --- | --- | --- | --- | --- | --- | --- | --- | --- | --- | --- | --- | --- | --- | --- |
| Nc1ccn([C@@H]2O[C@H](COP(=O)(S)O[C@H]3[C@@H](O)[C@H](n4cnc5c(N)ncnc54)O[C@@H]3COP(=O)(S)O[C@H]3[C@@H](O)[C@H](n4ccc5c(=O)[nH]c(N)nc54)O[C@@H]3COP(=O)(S)O[C@H]3[C@@H](O)[C@H](n4ccc(=O)[nH]c4=O)O[C@@H]3COP(=O)(S)O[C@H]3[C@@H](O)[C@H](n4ccc5c(=O)[nH]c(N)nc54)O[C@@H]3COP(=O)(S)O[C@H]3[C@@H](O)[C@H](n4cnc5c(N)ncnc54)O[C@@H]3COP(=O)(S)O[C@H]3[C@@H](O)[C@H](n4cnc5c(N)ncnc54)O[C@@H]3CO)[C@@H](OP(=O)(S)OC[C@H]3O[C@@H](n4ccc5c(=O)[nH]c(N)nc54)[C@H](O)[C@@H]3OP(=O)(S)OC[C@H]3O[C@@H](n4ccc(N)nc4=O)[C@H](O)[C@@H]3OP(=O)(S)OC[C@H]3O[C@@H](n4ccc(=O)[nH]c4=O)[C@H](O)[C@@H]3OP(=O)(S)OC[C@H]3O[C@@H](n4ccc(=O)[nH]c4=O)[C@H](O)[C@@H]3OP(=O)(S)OCC(O)COP(=O)(S)O[C@H]3[C@@H](O)[C@H](n4ccc(=O)[nH]c4=O)O[C@@H]3COP(=O)(S)O[C@H]3[C@@H](O)[C@H](n4ccc(=O)[nH]c4=O)O[C@@H]3COP(=O)(S)O[C@H]3[C@@H](O)[C@H](n4ccc(N)nc4=O)O[C@@H]3COP(=O)(S)O[C@H]3[C@@H](O)[C@H](n4ccc5c(=O)[nH]c(N)nc54)O[C@@H]3COP(=O)(S)O[C@H]3[C@@H](O)[C@H](n4ccc(N)nc4=O)O[C@@H]3COP(=O)(S)O[C@H]3[C@@H](O)[C@H](n4cnc5c(N)ncnc54)O[C@@H]3COP(=O)(S)O[C@H]3[C@@H](O)[C@H](n4ccc5c(=O)[nH]c(N)nc54)O[C@@H]3COP(=O)(S)O[C@H]3[C@@H](O)[C@H](n4ccc(=O)[nH]c4=O)O[C@@H]3COP(=O)(S)O[C@H]3[C@@H](O)[C@H](n4ccc5c(=O)[nH]c(N)nc54)O[C@@H]3COP(=O)(S)O[C@H]3[C@@H](O)[C@H](n4cnc5c(N)ncnc54)O[C@@H]3COP(=O)(S)O[C@H]3[C@@H](O)[C@H](n4cnc5c(N)ncnc54)O[C@@H]3CO)[C@H]2O)c(=O)n1 (stereo partly specified) | 87 | 22.6 | 32.3 | inactive | Active | Dose-dependent effect | 316 | 57 | 209 | 2540 | 6230 | 629 | 51500 | 1300 | 105 | Active | Active | Active | Active | Active | Activity (Homo sapiens [21]): Active; Activity (Homo sapiens [22]): Active; Activity (Mus musculus): Active |
| Nc1ccn([C@@H]2O[C@H](COP(=O)(S)O[C@H]3[C@@H](O)[C@H](n4cnc5c(N)ncnc54)O[C@@H]3CO)[C@@H](OP(=O)(S)OC[C@H]3O[C@@H](n4ccc(=O)[nH]c4=O)[C@H](O)[C@@H]3OP(=O)(S)OC[C@H]3O[C@@H](n4ccc5c(=O)[nH]c(N)nc54)[C@H](O)[C@@H]3OP(=O)(S)OC[C@H]3O[C@@H](n4ccc(N)nc4=O)[C@H](O)[C@@H]3OP(=O)(S)OC[C@H]3O[C@@H](n4ccc5c(=O)[nH]c(N)nc54)[C@H](O)[C@@H]3OP(=O)(S)OC[C@H]3O[C@@H](n4cnc5c(N)ncnc54)[C@H](O)[C@@H]3OP(=O)(S)OC[C@H]3O[C@@H](n4ccc5c(=O)[nH]c(N)nc54)[C@H](O)[C@@H]3OP(=O)(S)OC[C@H]3O[C@@H](n4ccc(N)nc4=O)[C@H](O)[C@@H]3OP(=O)(S)OC[C@H]3O[C@@H](n4ccc(=O)[nH]c4=O)[C@H](O)[C@@H]3OP(=O)(S)OC[C@H]3O[C@@H](n4ccc(=O)[nH]c4=O)[C@H](O)[C@@H]3OP(=O)(S)OCC(O)COP(=O)(S)O[C@H]3[C@@H](O)[C@H](n4ccc(=O)[nH]c4=O)O[C@@H]3COP(=O)(S)O[C@H]3[C@@H](O)[C@H](n4ccc(=O)[nH]c4=O)O[C@@H]3COP(=O)(S)O[C@H]3[C@@H](O)[C@H](n4ccc(N)nc4=O)O[C@@H]3COP(=O)(S)O[C@H]3[C@@H](O)[C@H](n4ccc5c(=O)[nH]c(N)nc54)O[C@@H]3COP(=O)(S)O[C@H]3[C@@H](O)[C@H](n4cnc5c(N)ncnc54)O[C@@H]3COP(=O)(S)O[C@H]3[C@@H](O)[C@H](n4ccc5c(=O)[nH]c(N)nc54)O[C@@H]3COP(=O)(S)O[C@H]3[C@@H](O)[C@H](n4ccc(N)nc4=O)O[C@@H]3COP(=O)(S)O[C@H]3[C@@H](O)[C@H](n4ccc5c(=O)[nH]c(N)nc54)O[C@@H]3COP(=O)(S)O[C@H]3[C@@H](O)[C@H](n4ccc(=O)[nH]c4=O)O[C@@H]3COP(=O)(S)O[C@H]3[C@@H](O)[C@H](n4ccc(N)nc4=O)O[C@@H]3COP(=O)(S)O[C@H]3[C@@H](O)[C@H](n4cnc5c(N)ncnc54)O[C@@H]3CO)[C@H]2O)c(=O)n1 (stereo partly specified) | 71 | 27 | 15.9 | inactive | Active | Dose-dependent effect | 337 | 256 | 266 | 4890 | 8980 | 395 | 51400 | 2580 | 196 | Active | Active | Active | Active | Active | Activity (Homo sapiens [21]): Active; Activity (Homo sapiens [22]): Active; Activity (Mus musculus): Active |
